HIF activator: HIF pathway transcriptional activation; U2OS HRE-luciferase reporter, luminescence; normalized: DMSO 0%, desferrioxamine 100%; activation, % at 7.5 µM (by protocol); 0.32% of 300,000 active;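 active = mean activation of at least 10% of the iron chelator positive control signal, with at least half of replicates also reaching 10%; inconclusive = mean and replicate majority disagree about reaching 10%; inactive = mean and most replicates under 10%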
Bfl-1 A1 inh: inhibitors of the anti-apoptotic protein A1, read as caspase activation. MEF A1-2A-BIM cells, Caspase-Glo 3/7 luminescence, 3 h; percent of clofoctol response, vehicle zero. caspase activation, % (test concentration not listed). 0.066% of 330,000 active. AID 2462;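 active = over half of replicate activation scores above 10%, or exactly half above 10 with the replicate mean above 10; inconclusive = replicate mean below 10 yet half the replicates above 10; inactive = over half of replicates below 10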
T cruzi inh: T. cruzi replication inhibition; 1.4% of 300,000 active; inhibition, % (no concentration beside the values); T. cruzi beta-gal in NIH3T3, luminescence, 90 h;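 active = mean inhibition across valid replicates above about 55%, limit read from the data; inconclusive = mean below that limit but half or more replicates reach it; inactive = mean below it, under half of replicates reach it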;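 also: signal also drops with host cell toxicity which is not excluded here; 0% = plate median of DMSO wells and 100% = zero luminescence signal; higher percent means less beta-gal luminescence so fewer parasites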
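System: NIH/3T3 fibroblasts plus reporter T. cruzi. Medium: DMEM plus 2% FBS. Probe or stimulus: 5000 reporter trypomastigotes per well. Compound: single 50 nL compound addition per well in DMSO. Incubation: co-culture of at least 90 h after 3 h attachment. Detection: GalScreen β-gal luminescence, detergent lysis, 60 min. Evaluation: parasite load inhibition, %.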
KLF5 inhibitor: kruppel-like factor 5 inhibition. AID 1700. DLD-1 KLF5 promoter-luciferase reporter, luminescence. inhibition, % at 5 µM. 0.23% of 290,000 active;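 active = inhibition above a per-plate limit of that plate's mean compound inhibition plus 3 SD, cut at about 60% in these data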;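 also: 0% = DMSO wells and 100% = LY294002 at 200 µM; higher means less KLF5 promoter-driven luciferase light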
Beta apoptosis: blocks beta cell apoptosis; 0.8% of 300,000 active; protection from apoptosis, % (test concentration not listed); INS-1E cytokine-induced death, ATP luminescence, 48 h; percent of positive-control rescue, neutral wells zero;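 active = Every replicate reaches about 75%, or at least half do and their mean reaches it too, limit read from the data; inconclusive = At least half of replicates reach the limit but their mean does not; inactive = Under half of replicates reach the limit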;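 also: 0% = cytokine-treated negative control wells and 100% = positive control rescue; higher means more ATP so stronger rescue from cytokine killing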
* = called active by the depositor. Shown are actives, neighbours in structure and some others; about 2.3% of the full set was active somewhere.

How did c1ccc2c(c1)OCC(CNc1ncnc3sccc13)O2 (stereo unspecified) do in these assays?
HIF activator: 1; Bfl-1 A1 inh: 0; T cruzi inh: -72; KLF5 inhibitor: -14; Beta apoptosis: 107*

How did O=C(Nc1ccc(Br)cc1)c1cnc[nH]1 do in these assays?
HIF activator: 4; Bfl-1 A1 inh: -1; T cruzi inh: 12; KLF5 inhibitor: -89; Beta apoptosis: -3

How did COc1cc(CNC2CCCC2)cc(Cl)c1OCc1ccccc1F do in these assays?
HIF activator: 0; Bfl-1 A1 inh: 0; T cruzi inh: 58*; KLF5 inhibitor: -16; Beta apoptosis: 14

How did COc1ccc(C(=O)N2CCN(c3ccc([N+](=O)[O-])c(NCCc4ccc(OC)c(OC)c4)c3)CC2)cc1 do in these assays?
HIF activator: 0; Bfl-1 A1 inh: 0; T cruzi inh: -8; KLF5 inhibitor: -20; Beta apoptosis: 106*

What do the screens show for `Cc1cccc(C)c1NC(=O)c1ccc([N+](=O)[O-])s1`?
HIF activator: 0; Bfl-1 A1 inh: 0; T cruzi inh: 49; KLF5 inhibitor: 3; Beta apoptosis: 10

What do the screens show for `CCCNc1c(NC(=O)c2ccc3c(c2)OCO3)c(=O)oc2ccccc12`?
HIF activator: 0; Bfl-1 A1 inh: 0; T cruzi inh: -8; KLF5 inhibitor: -1; Beta apoptosis: 3

How did CCN1CCN(C(CNS(=O)(=O)c2ccc(OC)cc2)c2cccnc2)CC1 (stereo unspecified) do in these assays?
HIF activator: 0; Bfl-1 A1 inh: 0; T cruzi inh: 17; KLF5 inhibitor: 3; Beta apoptosis: 0

How did N#Cc1ccc(CSc2nnc(-c3ccncc3)n2CCc2ccccc2)cc1 do in these assays?
HIF activator: 0; Bfl-1 A1 inh: 1; T cruzi inh: 65*; KLF5 inhibitor: -8

Results for CCC1(CC)Cc2ccccc2-c2nc(NCCCO)[nH]c(=O)c21 ?
HIF activator: 0; Bfl-1 A1 inh: 0; T cruzi inh: 22; KLF5 inhibitor: 8; Beta apoptosis: -15

What do the screens show for `O=C(Nc1cccc(NC(=O)c2ccc(-c3ccc(Br)cc3)o2)c1)c1ccccc1`?
HIF activator: 0; Bfl-1 A1 inh: -1; T cruzi inh: 13; KLF5 inhibitor: -17; Beta apoptosis: 3

What do the screens show for `CN(C)c1ccc(C(=S)N2CCN(S(=O)(=O)c3ccccc3)CC2)cc1`?
HIF activator: 1; Bfl-1 A1 inh: 0; T cruzi inh: 56*; KLF5 inhibitor: 6; Beta apoptosis: -6

How did CN1C(=O)C(C)(C)c2cc(S(=O)(=O)NCC3CCC(C(=O)NCc4ccccc4)CC3)ccc21 (stereo unspecified) do in these assays?
HIF activator: 0; Bfl-1 A1 inh: 0; T cruzi inh: -7; KLF5 inhibitor: -38; Beta apoptosis: 0

What do the screens show for `COc1ccc(NC(=O)c2ccc(Cl)c(S(=O)(=O)NCC3CCCO3)c2)c(OC)c1` (stereo unspecified)?
HIF activator: 0; Bfl-1 A1 inh: 0; T cruzi inh: 8; KLF5 inhibitor: -17; Beta apoptosis: 2

How did Cc1cc(C)nc(SCc2ccc(C(=O)N/N=C/c3cccc(O)c3O)cc2)n1 do in these assays?
HIF activator: 6; Bfl-1 A1 inh: 1; T cruzi inh: 34; KLF5 inhibitor: -33; Beta apoptosis: 95*

Results for O=C(COC(=O)c1ccc2c(c1)OCO2)Nc1nc(-c2ccccc2)cs1 ?
HIF activator: 1; Bfl-1 A1 inh: 0; T cruzi inh: -13; KLF5 inhibitor: -8; Beta apoptosis: 1

What do the screens show for `CCn1c2ccccc2c2cc(NC(=O)c3cc(OC)cc(OC)c3)ccc21`?
HIF activator: 0; Bfl-1 A1 inh: 2; T cruzi inh: 39; KLF5 inhibitor: -12; Beta apoptosis: 70

Results for O=C(N/N=C/c1ccccc1O)C1CC(=O)N(c2ccc(Cl)cc2)C1 (stereo unspecified) ?
HIF activator: 9; Bfl-1 A1 inh: -1; T cruzi inh: 7; KLF5 inhibitor: 59; Beta apoptosis: 84*

Results for Cc1ccc(OCC(O)CNC2CCCC2)c(C)c1 (stereo unspecified) ?
HIF activator: 0; Bfl-1 A1 inh: 2; T cruzi inh: 2; KLF5 inhibitor: -50; Beta apoptosis: 3

What do the screens show for `CSc1ccccc1C(=O)C1CCCN(Cc2c(C)n(C)n(-c3ccccc3)c2=O)C1` (stereo unspecified)?
HIF activator: 1; Bfl-1 A1 inh: 0; T cruzi inh: 6; KLF5 inhibitor: -20; Beta apoptosis: -3

Results for C/C(Cn1cnc([N+](=O)[O-])n1)=N\NC(=O)c1ccccc1F ?
HIF activator: 3; Bfl-1 A1 inh: 0; T cruzi inh: 75*; KLF5 inhibitor: -36; Beta apoptosis: -8

Results for Cc1cc(Cl)ccc1OCC(=O)OCC(=O)c1c(N)n(C)c(=O)n(C)c1=O ?
Bfl-1 A1 inh: 16*; Beta apoptosis: 0

What do the screens show for `COc1cccc(/C=N/NC(=O)CNC(=O)c2cccs2)c1O`?
HIF activator: 1; Bfl-1 A1 inh: -2; T cruzi inh: 3; KLF5 inhibitor: -6; Beta apoptosis: 86*

How did COc1cccc(/C=N/Nc2ccc(S(=O)(=O)O)cc2)c1O do in these assays?
HIF activator: 0; Bfl-1 A1 inh: -3; T cruzi inh: -12; KLF5 inhibitor: -2; Beta apoptosis: -6

Results for COc1cc(OC)c2cc(C(=O)N/N=C/c3cccc(OC)c3O)[nH]c2c1 ?
HIF activator: 4; Bfl-1 A1 inh: 0; T cruzi inh: 22; KLF5 inhibitor: 39; Beta apoptosis: 97*

What do the screens show for `COc1ccccc1C1CC(=O)Nc2cc(C)c(C)cc21` (stereo unspecified)?
HIF activator: 2; Bfl-1 A1 inh: 0; T cruzi inh: 19; KLF5 inhibitor: -11; Beta apoptosis: 6

How did CCC(C)(C)n1nnnc1C(c1ccncc1)N1CCC(Cc2ccccc2)CC1 (stereo unspecified) do in these assays?
HIF activator: -1; Bfl-1 A1 inh: 0; T cruzi inh: 65*; KLF5 inhibitor: 15; Beta apoptosis: 3

What do the screens show for `CCCCC(=O)NC(c1ccco1)c1cc(Cl)c2cccnc2c1O` (stereo unspecified)?
HIF activator: 0; Bfl-1 A1 inh: -1; T cruzi inh: 63*; KLF5 inhibitor: -2; Beta apoptosis: 104*

Results for COC(=O)c1c(NC(=O)Cn2cnc([N+](=O)[O-])n2)sc2c1CCC(C)C2 (stereo unspecified) ?
HIF activator: 0; Bfl-1 A1 inh: 0; T cruzi inh: 58*; KLF5 inhibitor: 7; Beta apoptosis: 0

How did COc1ccc(CCNc2cc(N3CCN(C(=O)c4ccccc4F)CC3)ccc2[N+](=O)[O-])cc1OC do in these assays?
HIF activator: 1; Bfl-1 A1 inh: -1; T cruzi inh: 11; KLF5 inhibitor: -12; Beta apoptosis: 104*

Results for O=C(c1ccccc1)c1ccc(OCCCN2CCCC2)cc1 ?
HIF activator: 1; Bfl-1 A1 inh: 0; T cruzi inh: 55*; KLF5 inhibitor: -38; Beta apoptosis: -4

Results for Cc1nc2ccc(NC(=O)c3ccc([N+](=O)[O-])cc3[N+](=O)[O-])cc2s1 ?
HIF activator: -1; Bfl-1 A1 inh: -1; T cruzi inh: 79*; KLF5 inhibitor: -3; Beta apoptosis: 9

What do the screens show for `CCN(Cc1ccncc1)C(=S)Nc1c(C)cccc1C`?
HIF activator: 0; Bfl-1 A1 inh: 0; T cruzi inh: -20; KLF5 inhibitor: -19; Beta apoptosis: -8

Screening results: PubChem BioAssay, several laboratories
